These results are taken from ChEMBL document CHEMBL3616436, “Synthesis, cytotoxicity and antimicrobial activity of thiourea derivatives incorporating 3-(trifluoromethyl)phenyl moiety” (Eur J Med Chem, 2015).

For data set [1], the system named is Staphylococcus epidermidis. The data set can be described thus: Inhibition of biofilm formation in Staphylococcus epidermidis 151/04 at 8 ug/ml after 24 hrs using MTT staining by spectrophotometer analysis. The conditions noted are these: 151/04, 24 h. The class given is functional.
Another data set concerns HaCaT. The data set can be described thus: Cytotoxicity against human HaCaT cells assessed as cell mortality at 16 uM after 24 hrs by LDH release assay relative to control. The format is cell-based. A digest of the protocol:
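HaCaT cells in DMEM with 2% FBS exposed 24 h to 16 µM compound; LDH released into supernatant measured with commercial kit at 490 nm; % release = (test − untreated low control)/(10% Triton X-100 high control − low control) × 100; three independent experiments in triplicate.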

Data set [2] deals with Staphylococcus epidermidis. In words: Inhibition of biofilm formation in Staphylococcus epidermidis 63/04 at 8 ug/ml after 24 hrs using MTT staining by spectrophotometer analysis. The format is functional. The conditions noted are these: 63/04, 24 h. The procedure, abridged: (§1)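 Methicillin-resistant hospital isolates or ATCC strains of S. epidermidis were grown overnight in tryptone soy broth with 0.5% glucose. Inoculum of 10^7 CFU/mL was mixed 1:1 with compound in TSB-glucose and incubated 24 h at 37 °C. Non-adherent cells were washed off with PBS, and wells were stained with MTT (0.5% in PBS) for 2 h at 37 °C. Stain was solubilized in DMSO/glycine buffer and read at A554. Inhibition is relative to drug-free control; quadruplicates.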

The test system of data set [3] is Staphylococcus epidermidis. The data set can be described thus: Inhibition of biofilm formation in Staphylococcus epidermidis 23/04 at 8 ug/ml after 24 hrs using MTT staining by spectrophotometer analysis. The class given is functional. The conditions noted are these: 23/04, 24 h.
For data set [4], the system named is Staphylococcus epidermidis. The data set can be described thus: Inhibition of biofilm formation in Staphylococcus epidermidis ATCC 35984 at 8 ug/ml after 24 hrs using MTT staining by spectrophotometer analysis. The format is functional. The settings on record: ATCC 35984, 24 h. A digest of the protocol: as §1
The subject of data set [5] is Staphylococcus epidermidis. The data set can be described thus: Inhibition of biofilm formation in Staphylococcus epidermidis ATCC 12228 at 8 ug/ml after 24 hrs using MTT staining by spectrophotometer analysis. The class given is functional. The settings on record: ATCC 12228, 24 h. The procedure, abridged: as §1

What is called inhibition is the percentage by which the read-out fell short of the control. Low readings indicate little suppression, high ones strong suppression. `FC(F)(F)c1cccc(NC(=S)Nc2cccc(Br)c2)c1`: the inhibition at 8 µg/mL in data set [1], in data set [2] and in data set [3] was 70% each time. For the same molecule, in the data set on HaCaT, the Activity was determined as 0%.

As to `Fc1ccc(NC(=S)Nc2cccc(C(F)(F)F)c2)cc1Cl`, the inhibition at 8 µg/mL in data set [4], in data set [1], in data set [2], in data set [5] and in data set [3] was 40% in each case. The Activity with HaCaT is given as 8%.
